Assay results as given in ChEMBL document CHEMBL5058577, “EUbOPEN Chemogenomics Library 2 (Multiplex)” (2022).

System: U2OS
Test: Multiplex assay against U2OS
Format: toxicity, cell-based
Conditions: human
Method in brief: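 Compound was added to live cells that had been stained at seeding with Hoechst33342, BioTracker Green Microtubule Cytoskeleton Dye, MitoTracker Red and Annexin V Alexa Fluor 680, and imaging followed on a CQ1 microscope at 37°C and 5% CO2. CellPathfinder machine-learning gating divided cells into Hoechst high-intensity objects or normal cells, normal cells into healthy, pyknosed or fragmented nuclei, and pyknosed cells into mitotic or apoptotic. Tubulin, mitochondrial-mass and membrane-permeability phenotypes are per cents of healthy-nucleus cells.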

[1] = 12 h, 1 µM, compound concentration 1 uM, replicate 1
[2] = 12 h, 1 µM, compound concentration 1 uM, replicate 2
[3] = 12 h, 10 µM, compound concentration 10 uM, replicate 1
[4] = 12 h, 10 µM, compound concentration 10 uM, replicate 2
[5] = 24 h, 1 µM, compound concentration 1 uM, replicate 1
[6] = 24 h, 1 µM, compound concentration 1 uM, replicate 2
[7] = 24 h, 10 µM, compound concentration 10 uM, replicate 1
[8] = 24 h, 10 µM, compound concentration 10 uM, replicate 2
[9] = 48 h, 1 µM, compound concentration 1 uM, replicate 1
[10] = 48 h, 1 µM, compound concentration 1 uM, replicate 2
[11] = 48 h, 10 µM, compound concentration 10 uM, replicate 1
[12] = 48 h, 10 µM, compound concentration 10 uM, replicate 2

Compound: c1cc(OCCCN2CCCCC2)ccc1CN1CCCCC1 [JNJ-5207852]
- Population Apoptotic (%) [1]: 76%
- Population Fragmented Nuclei (%) [1]: 29%
- Population Healthy Nuclei (%) [1]: 65%
- Population Hoechst High Intensity Objects (%) [1]: 2%
- Population Membrane Permeable-Phenotype (%) [1]: 5%
- Population Mitochondria Different-Phenotype (%) [1]: 3%
- Population Mitotic Cells (%) [1]: 23%
- Population Normal (%) [1]: 97%
- Population Pyknosed Nuclei (%) [1]: 5%
- Population Tubulin-Different-Phenotype (%) [1]: 3%
- Total Cell Count [1]: 253
- Population Apoptotic (%) [2]: 58%
- Population Fragmented Nuclei (%) [2]: 25%
- Population Healthy Nuclei (%) [2]: 62%
- Population Hoechst High Intensity Objects (%) [2]: 0%
- Population Membrane Permeable-Phenotype (%) [2]: 7%
- Population Mitotic Cells (%) [2]: 41%
- Population Normal (%) [2]: 99%
- Population Pyknosed Nuclei (%) [2]: 11%
- Total Cell Count [2]: 106
- Population Apoptotic (%) [3]: 73%
- Population Fragmented Nuclei (%) [3]: 34%
- Population Healthy Nuclei (%) [3]: 57%
- Population Hoechst High Intensity Objects (%) [3]: 2%
- Population Membrane Permeable-Phenotype (%) [3]: 5%
- Population Mitochondria Different-Phenotype (%) [3]: 3%
- Population Mitotic Cells (%) [3]: 26%
- Population Normal (%) [3]: 97%
- Population Pyknosed Nuclei (%) [3]: 8%
- Population Tubulin-Different-Phenotype (%) [3]: 3%
- Total Cell Count [3]: 228
- Population Apoptotic (%) [4]: 85%
- Population Fragmented Nuclei (%) [4]: 13%
- Population Healthy Nuclei (%) [4]: 80%
- Population Hoechst High Intensity Objects (%) [4]: 4%
- Population Membrane Permeable-Phenotype (%) [4]: 7%
- Population Mitochondria Different-Phenotype (%) [4]: 9%
- Population Mitotic Cells (%) [4]: 14%
- Population Normal (%) [4]: 95%
- Population Pyknosed Nuclei (%) [4]: 6%
- Population Tubulin-Different-Phenotype (%) [4]: 6%
- Total Cell Count [4]: 120
- Population Apoptotic (%) [5]: 84%
- Population Fragmented Nuclei (%) [5]: 25%
- Population Healthy Nuclei (%) [5]: 65%
- Population Hoechst High Intensity Objects (%) [5]: 1%
- Population Membrane Permeable-Phenotype (%) [5]: 3%
- Population Mitochondria Different-Phenotype (%) [5]: 2%
- Population Mitotic Cells (%) [5]: 16%
- Population Normal (%) [5]: 98%
- Population Pyknosed Nuclei (%) [5]: 8%
- Population Tubulin-Different-Phenotype (%) [5]: 2%
- Total Cell Count [5]: 287
- Population Apoptotic (%) [6]: 66%
- Population Fragmented Nuclei (%) [6]: 21%
- Population Healthy Nuclei (%) [6]: 68%
- Population Hoechst High Intensity Objects (%) [6]: 0%
- Population Membrane Permeable-Phenotype (%) [6]: 4%
- Population Mitotic Cells (%) [6]: 33%
- Population Normal (%) [6]: 100%
- Population Pyknosed Nuclei (%) [6]: 10%
- Population Tubulin-Different-Phenotype (%) [6]: 4%
- Total Cell Count [6]: 119
- Population Apoptotic (%) [7]: 82%
- Population Fragmented Nuclei (%) [7]: 28%
- Population Healthy Nuclei (%) [7]: 62%
- Population Hoechst High Intensity Objects (%) [7]: 1%
- Population Membrane Permeable-Phenotype (%) [7]: 4%
- Population Mitochondria Different-Phenotype (%) [7]: 3%
- Population Mitotic Cells (%) [7]: 17%
- Population Normal (%) [7]: 98%
- Population Pyknosed Nuclei (%) [7]: 8%
- Population Tubulin-Different-Phenotype (%) [7]: 3%
- Total Cell Count [7]: 271
- Population Apoptotic (%) [8]: 84%
- Population Fragmented Nuclei (%) [8]: 10%
- Population Healthy Nuclei (%) [8]: 80%
- Population Membrane Permeable-Phenotype (%) [8]: 8%
- Population Mitochondria Different-Phenotype (%) [8]: 5%
- Population Mitotic Cells (%) [8]: 15%
- Population Tubulin-Different-Phenotype (%) [8]: 8%
- Total Cell Count [8]: 157
- Population Apoptotic (%) [9]: 82%
- Population Fragmented Nuclei (%) [9]: 21%
- Population Healthy Nuclei (%) [9]: 69%
- Population Hoechst High Intensity Objects (%) [9]: 2%
- Population Membrane Permeable-Phenotype (%) [9]: 4%
- Population Mitochondria Different-Phenotype (%) [9]: 2%
- Population Mitotic Cells (%) [9]: 17%
- Population Normal (%) [9]: 97%
- Population Pyknosed Nuclei (%) [9]: 8%
- Population Tubulin-Different-Phenotype (%) [9]: 4%
- Total Cell Count [9]: 400
- Population Apoptotic (%) [10]: 76%
- Population Fragmented Nuclei (%) [10]: 19%
- Population Healthy Nuclei (%) [10]: 71%
- Population Hoechst High Intensity Objects (%) [10]: 3%
- Population Membrane Permeable-Phenotype (%) [10]: 9%
- Population Mitochondria Different-Phenotype (%) [10]: 4%
- Population Mitotic Cells (%) [10]: 23%
- Population Normal (%) [10]: 96%
- Population Tubulin-Different-Phenotype (%) [10]: 3%
- Total Cell Count [10]: 152
- Population Apoptotic (%) [11]: 86%
- Population Fragmented Nuclei (%) [11]: 22%
- Population Healthy Nuclei (%) [11]: 70%
- Population Hoechst High Intensity Objects (%) [11]: 2%
- Population Membrane Permeable-Phenotype (%) [11]: 7%
- Population Mitochondria Different-Phenotype (%) [11]: 3%
- Population Mitotic Cells (%) [11]: 13%
- Population Normal (%) [11]: 97%
- Population Pyknosed Nuclei (%) [11]: 6%
- Population Tubulin-Different-Phenotype (%) [11]: 5%
- Total Cell Count [11]: 345
- Population Apoptotic (%) [12]: 93%
- Population Fragmented Nuclei (%) [12]: 14%
- Population Healthy Nuclei (%) [12]: 78%
- Population Hoechst High Intensity Objects (%) [12]: 1%
- Population Membrane Permeable-Phenotype (%) [12]: 6%
- Population Mitochondria Different-Phenotype (%) [12]: 2%
- Population Mitotic Cells (%) [12]: 6%
- Population Normal (%) [12]: 98%
- Population Tubulin-Different-Phenotype (%) [12]: 4%
- Total Cell Count [12]: 245

Compound: Cc1ccc(F)cc1C(=O)Nc1ccc(C(=O)N2Cc3cccn3Cc3ccccc32)c(Cl)c1 [LIXIVAPTAN]
- Population Apoptotic (%) [1]: 69%
- Population Fragmented Nuclei (%) [1]: 32%
- Population Healthy Nuclei (%) [1]: 55%
- Population Hoechst High Intensity Objects (%) [1]: 3%
- Population Membrane Permeable-Phenotype (%) [1]: 9%
- Population Mitochondria Different-Phenotype (%) [1]: 9%
- Population Mitotic Cells (%) [1]: 30%
- Population Normal (%) [1]: 96%
- Population Pyknosed Nuclei (%) [1]: 11%
- Population Tubulin-Different-Phenotype (%) [1]: 7%
- Total Cell Count [1]: 230
- Population Apoptotic (%) [2]: 84%
- Population Fragmented Nuclei (%) [2]: 8%
- Population Healthy Nuclei (%) [2]: 82%
- Population Membrane Permeable-Phenotype (%) [2]: 14%
- Population Mitochondria Different-Phenotype (%) [2]: 10%
- Population Mitotic Cells (%) [2]: 15%
- Population Pyknosed Nuclei (%) [2]: 8%
- Population Tubulin-Different-Phenotype (%) [2]: 11%
- Total Cell Count [2]: 150
- Population Apoptotic (%) [3]: 59%
- Population Fragmented Nuclei (%) [3]: 34%
- Population Healthy Nuclei (%) [3]: 49%
- Population Hoechst High Intensity Objects (%) [3]: 5%
- Population Membrane Permeable-Phenotype (%) [3]: 79%
- Population Mitochondria Different-Phenotype (%) [3]: 42%
- Population Mitotic Cells (%) [3]: 40%
- Population Normal (%) [3]: 94%
- Population Pyknosed Nuclei (%) [3]: 16%
- Population Tubulin-Different-Phenotype (%) [3]: 85%
- Total Cell Count [3]: 203
- Population Apoptotic (%) [4]: 47%
- Population Fragmented Nuclei (%) [4]: 13%
- Population Healthy Nuclei (%) [4]: 69%
- Population Membrane Permeable-Phenotype (%) [4]: 63%
- Population Mitochondria Different-Phenotype (%) [4]: 55%
- Population Mitotic Cells (%) [4]: 52%
- Population Tubulin-Different-Phenotype (%) [4]: 77%
- Total Cell Count [4]: 119
- Population Apoptotic (%) [5]: 86%
- Population Fragmented Nuclei (%) [5]: 26%
- Population Healthy Nuclei (%) [5]: 64%
- Population Hoechst High Intensity Objects (%) [5]: 1%
- Population Membrane Permeable-Phenotype (%) [5]: 9%
- Population Mitochondria Different-Phenotype (%) [5]: 9%
- Population Mitotic Cells (%) [5]: 13%
- Population Normal (%) [5]: 98%
- Population Pyknosed Nuclei (%) [5]: 8%
- Population Tubulin-Different-Phenotype (%) [5]: 4%
- Total Cell Count [5]: 257
- Population Apoptotic (%) [6]: 57%
- Population Fragmented Nuclei (%) [6]: 14%
- Population Healthy Nuclei (%) [6]: 81%
- Population Hoechst High Intensity Objects (%) [6]: 4%
- Population Membrane Permeable-Phenotype (%) [6]: 11%
- Population Mitochondria Different-Phenotype (%) [6]: 13%
- Population Mitotic Cells (%) [6]: 42%
- Population Normal (%) [6]: 95%
- Population Pyknosed Nuclei (%) [6]: 4%
- Population Tubulin-Different-Phenotype (%) [6]: 7%
- Total Cell Count [6]: 171
- Population Apoptotic (%) [7]: 59%
- Population Fragmented Nuclei (%) [7]: 30%
- Population Healthy Nuclei (%) [7]: 50%
- Population Hoechst High Intensity Objects (%) [7]: 4%
- Population Membrane Permeable-Phenotype (%) [7]: 65%
- Population Mitochondria Different-Phenotype (%) [7]: 63%
- Population Mitotic Cells (%) [7]: 40%
- Population Normal (%) [7]: 95%
- Population Pyknosed Nuclei (%) [7]: 18%
- Population Tubulin-Different-Phenotype (%) [7]: 75%
- Total Cell Count [7]: 207
- Population Apoptotic (%) [8]: 66%
- Population Fragmented Nuclei (%) [8]: 14%
- Population Healthy Nuclei (%) [8]: 67%
- Population Membrane Permeable-Phenotype (%) [8]: 54%
- Population Mitochondria Different-Phenotype (%) [8]: 67%
- Population Mitotic Cells (%) [8]: 33%
- Population Tubulin-Different-Phenotype (%) [8]: 66%
- Total Cell Count [8]: 119
- Population Apoptotic (%) [9]: 87%
- Population Fragmented Nuclei (%) [9]: 24%
- Population Healthy Nuclei (%) [9]: 64%
- Population Hoechst High Intensity Objects (%) [9]: 1%
- Population Membrane Permeable-Phenotype (%) [9]: 9%
- Population Mitochondria Different-Phenotype (%) [9]: 6%
- Population Mitotic Cells (%) [9]: 12%
- Population Normal (%) [9]: 98%
- Population Pyknosed Nuclei (%) [9]: 11%
- Population Tubulin-Different-Phenotype (%) [9]: 5%
- Total Cell Count [9]: 378
- Population Apoptotic (%) [10]: 95%
- Population Fragmented Nuclei (%) [10]: 10%
- Population Healthy Nuclei (%) [10]: 79%
- Population Hoechst High Intensity Objects (%) [10]: 3%
- Population Membrane Permeable-Phenotype (%) [10]: 13%
- Population Mitochondria Different-Phenotype (%) [10]: 11%
- Population Mitotic Cells (%) [10]: 5%
- Population Normal (%) [10]: 96%
- Population Pyknosed Nuclei (%) [10]: 10%
- Total Cell Count [10]: 206
- Population Apoptotic (%) [11]: 75%
- Population Fragmented Nuclei (%) [11]: 32%
- Population Healthy Nuclei (%) [11]: 37%
- Population Hoechst High Intensity Objects (%) [11]: 5%
- Population Membrane Permeable-Phenotype (%) [11]: 49%
- Population Mitochondria Different-Phenotype (%) [11]: 40%
- Population Mitotic Cells (%) [11]: 25%
- Population Normal (%) [11]: 94%
- Population Pyknosed Nuclei (%) [11]: 29%
- Population Tubulin-Different-Phenotype (%) [11]: 44%
- Total Cell Count [11]: 232
- Population Apoptotic (%) [12]: 92%
- Population Fragmented Nuclei (%) [12]: 18%
- Population Healthy Nuclei (%) [12]: 58%
- Population Hoechst High Intensity Objects (%) [12]: 12%
- Population Membrane Permeable-Phenotype (%) [12]: 60%
- Population Mitochondria Different-Phenotype (%) [12]: 52%
- Population Mitotic Cells (%) [12]: 7%
- Population Normal (%) [12]: 87%
- Population Pyknosed Nuclei (%) [12]: 23%
- Population Tubulin-Different-Phenotype (%) [12]: 57%
- Total Cell Count [12]: 137
